From ChEMBL document CHEMBL5331102, “Novel S1R agonists counteracting NMDA excitotoxicity and oxidative stress: A step forward in the discovery of neuroprotective agents” (Eur J Med Chem, 2023)
≈ marks a conversion by molar mass, not a printed value. Calls of active or inactive are those of the source. No cut-off for these calls is given here.

Columns and labels:
[1] = Toxicity in Zebrafish embryos assessed as variation in embryo morphology score at 10 uM incubated for 5 days by Teratogenic test; set-up: species or system Danio rerio; conditions: in vivo, 120 h, time 5 day
In short: (§1)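 Tg(GFAP:GFP) zebrafish embryos, 8 per group, exposed from 1 h post-fertilization to increasing compound concentrations at 28 °C for about 5 days without medium change; mortality, developmental defects and morphology score assessed at 5 dpf.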

[2] = Thermodynamic solubility of the compound in KH2PO4/Na2HPO4 buffer at pH 7.4 incubated for 24 hrs; format: physicochemical; conditions: read-out: Therm_solubility
In short: (§2)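 10 mM DMSO stock diluted 1:100 into buffer (HCl/KCl pH 1.2; KH2PO4/NaOH pH 6.8; KH2PO4/Na2HPO4 pH 7.4), 1% v/v DMSO final; shaken 24 h at 1200 rpm, filtered through 0.45 μm polycarbonate membrane, filtrate diluted 1:1 with MeOH and analysed.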

[3] = Toxicity in Zebrafish embryos assessed as death at 10 uM incubated for 5 days by Teratogenic test; set-up: species or system Danio rerio, Embryo; conditions: in vivo, time 5 day, read-out: Activity
In short: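 Tg(GFAP:GFP) zebrafish embryos from 2 female × 1 male matings, 8 embryos per control or concentration, exposed from 1 h post-fertilization and kept at 28 °C for about 5 days without medium change. At 5 dpf (120 h) mortality and developmental abnormalities (tail shape, heart, pigmentation) were scored, with morphology given a severity score.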

[4] = Toxicity in Zebrafish embryos assessed as morphological abnormality by observing enlarged volume of heart at 10 uM incubated for 5 days by Teratogenic test; format: tissue-based, Danio rerio; conditions: in vivo, 120 h, time 5 day; in short: as §1
[5] = tested on: PC-12; experiment: Neuroprotective activity in rat PC12 cells assessed as induction of NGF-mediated neurite outgrowth at 0.1 to 5 uM in presence of NE-100 by neurite outgrowth assay; format: functional, cell-based; conditions: dose 0.1-5 µM
In short: (§3)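 PC12 cells stimulated with NGF (2.5 nM) and treated with compound up to 5 μM, alone or after pre-treatment with S1R antagonist NE-100 (3 μM); read-out is percentage of cells bearing neurite sprouts; mean ± SEM of three independent experiments.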

[6] = Dissociation constant, pKa of the compound; format: physicochemical
[7] = tested on: PANC-1; experiment: Cytotoxicity against human PANC-1 cells assessed as reduction in cell survival rate at <=10 uM incubated for 24 to 72 hrs by MTT assay; format: toxicity, cell-based; conditions: panc-1, 10 µM, time 24-72 hrs
In short: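 Cancer lines grown in Ham's F-12K or DMEM with 10% FBS, used in exponential growth; seeded 2500 cells/well, exposed to 0.1–100 μM for 24, 48 and 72 h continuous. Viability by CellTiter 96 AQueous One (tetrazolium) absorbance at 490 nm; three independent experiments in quadruplicate, % survival vs untreated.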

[8] = Thermodynamic solubility of the compound in KH2PO4/NaOH buffer at pH 6.8 incubated for 24 hrs; format: physicochemical; conditions: read-out: Therm_solubility; in short: as §2
[9] = Toxicity in Zebrafish embryos assessed as variation in embryo morphology score at 1 uM incubated for 5 days by Teratogenic test; set-up: species or system Danio rerio; conditions: in vivo, 120 h, time 5 day; in short: as §1
[10] = tested on: SH-SY5Y; experiment: Neuroprotective activity in human SH-SY5Y cells assessed as prevention of rotenone induced cell damage by measuring cell viability at 1 uM incubated for 24 hrs in presence of rotenone by MTT assay; format: functional
In short: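 SH-SY5Y cells co-exposed 24 h at 37 °C to rotenone 25 μM and compound at 1.0 or 5.0 μM in 2% FBS medium; viability by MTT, mean ± SD of three independent experiments.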

[11] = tested on: PC-12; experiment: Cytotoxicity against rat PC12 cells assessed as reduction in cell viability at <5 uM incubated for 24 hrs by MTT assay; format: toxicity, cell-based; conditions: pc-12, 24 h
[12] = tested on: SH-SY5Y; experiment: Cytotoxicity against human SH-SY5Y cells assessed as cell death at 0.1 to 50 uM incubated for 72 hrs by MTT assay; format: toxicity, cell-based; conditions: dose 0.1-50 µM
In short: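 SH-SY5Y cells kept in DMEM/10% FBS, 2 mM glutamine, 37 °C, 5% CO2; ~7000 cells/well, after 1 day given compound (six concentrations, 0.1–100 μM; DMSO stocks 10 mM) in 2% FBS medium for 72 h. MTT (0.5% w/v, 2 h), formazan dissolved in DMSO, absorbance read; triplicates, % of untreated control.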

[13] = Lipophilicity, logP of the compound; format: physicochemical; conditions: octanol/water
[14] = Toxicity in Zebrafish embryos assessed as morphological abnormality by observing oedema at 10 uM incubated for 5 days by Teratogenic test; set-up: species or system Danio rerio, Embryo; conditions: in vivo, 120 h, time 5 day; in short: as §1
[15] = Toxicity in Zebrafish embryos assessed as morphological abnormality by observing poor pigmentation at 10 uM incubated for 5 days by Teratogenic test; set-up: species or system Danio rerio, Embryo; conditions: in vivo, 120 h, time 5 day; in short: as §1
[16] = tested on: PC-12; experiment: Neuroprotective activity in rat PC12 cells assessed as induction of NGF-mediated neurite outgrowth at 0.5 uM by neurite outgrowth assay (Rvb=26 +/- 4%); format: functional; in short: as §3
[17] = Toxicity in Zebrafish embryos assessed as morphological abnormality by observing inflated swim bladder at 10 uM incubated for 5 days by Teratogenic test; format: tissue-based, Danio rerio, Embryo; conditions: in vivo, 120 h, time 5 day; in short: as §1
[18] = tested on: PC-12; experiment: Cytotoxicity against rat PC12 cells assessed as reduction in cell viability at <1 uM incubated for 24 hrs by MTT assay; format: toxicity, cell-based; conditions: pc-12, 24 h

SMILES	Activity [1]	solubility thermodynamic at 24 h [2] [µg/mL]	mortality at 120 h, 10 µM [3] [%]	Activity [4]	Activity [5]	pKa [6]	Activity [7]	solubility thermodynamic at 24 h [8] [µg/mL]	Activity [9]	Activity [10] [%]	Activity [11]	Activity [12]	logP [13]	Activity [14]	Activity [15]	Activity [16] [%]	Activity [17]	Activity [18]
c1ccc(CC2CCN(CCCOc3ccccc3)CC2)cc1	Non-Toxic	2800 (≈ 9.05 mM)	100	Toxic	inactive	9.26	Non-Toxic	2800 (≈ 9.05 mM)	Non-Toxic	68	Non-Toxic	Non-Toxic	4.38	–	–	–	–	–
c1ccc(CC2CCN(CCOc3ccccc3)CC2)cc1	Toxic	7800 (≈ 26.4 mM)	50	100%	inactive	8.56	Non-Toxic	7800 (≈ 26.4 mM)	Non-Toxic	65	–	Non-Toxic	4	Toxic	Toxic	37	Toxic	Non-Toxic
